Laboratory results as given in ChEMBL document CHEMBL4229515, “A novel synthesis of 2-arylbenzimidazoles in molecular sieves-MeOH system and their antitubercular activity” (Bioorg Med Chem, 2018).

Key:
[1] = Lipophilicity, log P of the compound; type: physicochemical; settings: octanol/water; read-out: logP
[2] = target: DNA gyrase subunit A/DNA gyrase subunit B (Mycobacterium tuberculosis (strain ATCC 25618 / H37Rv), UniProt P9WG45+P9WG47); assay: Inhibition of Mycobacterium tuberculosis DNA gyrase supercoiling activity using relaxed pBR322 as substrate after 30 mins by agarose gel electrophoresis; type: protein-complex assay
Chain of DNA gyrase subunit A/DNA gyrase subunit B (P9WG45 whole entry): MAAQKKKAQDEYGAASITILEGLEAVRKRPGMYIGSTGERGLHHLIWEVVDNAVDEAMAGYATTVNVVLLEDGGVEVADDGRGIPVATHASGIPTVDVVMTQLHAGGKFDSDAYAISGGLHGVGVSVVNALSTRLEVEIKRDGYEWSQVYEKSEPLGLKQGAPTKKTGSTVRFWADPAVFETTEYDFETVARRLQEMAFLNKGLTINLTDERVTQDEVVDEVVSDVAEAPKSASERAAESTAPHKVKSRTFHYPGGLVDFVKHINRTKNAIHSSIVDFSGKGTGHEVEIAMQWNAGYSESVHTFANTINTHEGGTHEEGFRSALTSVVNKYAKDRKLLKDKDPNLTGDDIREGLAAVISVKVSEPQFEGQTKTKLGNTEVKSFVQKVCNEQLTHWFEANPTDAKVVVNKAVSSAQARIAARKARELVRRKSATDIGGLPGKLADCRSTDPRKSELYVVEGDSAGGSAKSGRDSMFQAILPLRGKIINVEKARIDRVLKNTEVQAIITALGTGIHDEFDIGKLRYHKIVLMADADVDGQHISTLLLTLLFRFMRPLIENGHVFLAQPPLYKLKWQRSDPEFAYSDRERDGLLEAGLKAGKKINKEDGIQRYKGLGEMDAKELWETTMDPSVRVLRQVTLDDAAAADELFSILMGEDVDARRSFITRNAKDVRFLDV
Chain of DNA gyrase subunit A/DNA gyrase subunit B (P9WG47 whole entry): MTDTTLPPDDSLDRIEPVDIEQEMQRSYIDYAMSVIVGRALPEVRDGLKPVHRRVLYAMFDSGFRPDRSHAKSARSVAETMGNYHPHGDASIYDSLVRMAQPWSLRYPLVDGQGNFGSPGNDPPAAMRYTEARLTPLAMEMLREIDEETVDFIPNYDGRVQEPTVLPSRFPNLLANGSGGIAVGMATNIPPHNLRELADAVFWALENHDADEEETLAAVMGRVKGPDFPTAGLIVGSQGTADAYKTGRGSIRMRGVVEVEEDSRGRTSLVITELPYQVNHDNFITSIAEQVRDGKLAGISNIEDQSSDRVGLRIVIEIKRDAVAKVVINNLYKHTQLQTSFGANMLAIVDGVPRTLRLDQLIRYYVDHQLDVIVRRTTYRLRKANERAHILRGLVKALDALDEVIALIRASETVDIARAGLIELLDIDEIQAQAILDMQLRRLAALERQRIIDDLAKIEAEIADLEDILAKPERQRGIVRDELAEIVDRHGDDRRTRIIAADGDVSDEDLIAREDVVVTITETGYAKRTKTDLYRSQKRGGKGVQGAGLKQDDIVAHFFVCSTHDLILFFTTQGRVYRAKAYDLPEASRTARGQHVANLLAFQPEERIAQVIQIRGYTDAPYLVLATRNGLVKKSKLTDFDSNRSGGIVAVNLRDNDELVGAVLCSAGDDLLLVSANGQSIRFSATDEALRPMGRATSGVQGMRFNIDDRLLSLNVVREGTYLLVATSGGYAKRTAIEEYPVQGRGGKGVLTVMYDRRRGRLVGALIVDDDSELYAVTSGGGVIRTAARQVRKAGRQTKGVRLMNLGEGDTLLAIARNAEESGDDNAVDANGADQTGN

Mus musculus [3] = assay: Acute toxicity in Swiss albino mouse assessed as effect on SGPT levels at 5 mg/kg, po after 7 days (reference value: 16.08 +/- 1.38 U/L); type: organism-based; settings: in vivo, 168 h
Mus musculus [4] = assay: Acute toxicity in Swiss albino mouse assessed as effect on SGOT levels at 5 mg/kg, po after 7 days (reference value: 15.11 +/- 1.25 U/L); type: organism-based; settings: in vivo, 168 h
Mus musculus [5] = assay: Acute toxicity in Swiss albino mouse assessed as effect on cholesterol levels at 5 mg/kg, po after 7 days (reference value: 89.73 +/- 10.76 mg/dL); type: organism-based; settings: in vivo, 168 h
Mus musculus [6] = assay: Acute toxicity in Swiss albino mouse assessed as effect on GSH levels per mg of tissue protein at 5 mg/kg, po after 7 days (reference value: 17.64 +/- 1.03 micromol); type: organism-based; settings: in vivo, 168 h
Mus musculus [7] = assay: Acute toxicity in Swiss albino mouse assessed as effect on RBC count at 50 mg/kg, po after 7 days (reference value: 7.61 +/- 0.54 10^6/mm3); type: organism-based; settings: in vivo, 168 h
Mus musculus [8] = assay: Acute toxicity in Swiss albino mouse assessed as effect on WBC count at 50 mg/kg, po after 7 days (reference value: 7.47 +/- 1.61 10^3/mm3); type: organism-based; settings: in vivo, 168 h
Mus musculus [9] = assay: Acute toxicity in Swiss albino mouse assessed as effect on SGPT levels at 50 mg/kg, po after 7 days (reference value: 16.08 +/- 1.38 U/L); type: organism-based; settings: in vivo, 168 h
Mus musculus [10] = assay: Acute toxicity in Swiss albino mouse assessed as effect on haemoglobin levels at 50 mg/kg, po after 7 days (reference value: 12.29 +/- 0.53 g/dL); type: organism-based; settings: in vivo, 168 h
Mus musculus [11] = assay: Acute toxicity in Swiss albino mouse assessed as effect on triglyceride levels at 50 mg/kg, po after 7 days (reference value: 45.21 +/- 2.95 mg/dL); type: organism-based; settings: in vivo, 168 h
Mus musculus [12] = assay: Acute toxicity in Swiss albino mouse assessed as effect on albumin levels at 50 mg/kg, po after 7 days (reference value: 3.53 +/- 0.35 mg/dL); type: organism-based; settings: in vivo, 168 h
Mus musculus [13] = assay: Acute toxicity in Swiss albino mouse assessed as effect on serum protein levels at 50 mg/kg, po after 7 days (reference value: 0.10 +/- 0.004 mg/mL); type: organism-based; settings: in vivo, 168 h
Mus musculus [14] = assay: Acute toxicity in Swiss albino mouse assessed as effect on MDA levels per mg of tissue protein at 50 mg/kg, po after 7 days (reference value: 0.24 +/- 0.05 nmol); type: organism-based; settings: in vivo, 168 h
Mus musculus [15] = assay: Acute toxicity in Swiss albino mouse assessed as effect on body weight at 300 mg/kg, po after 7 days (reference value: 28.25 +/- 0.54 g); type: organism-based; settings: in vivo, 168 h
Mus musculus [16] = assay: Acute toxicity in Swiss albino mouse assessed as effect on triglyceride levels at 300 mg/kg, po after 7 days (reference value: 45.21 +/- 2.95 mg/dL); type: organism-based; settings: in vivo, 168 h
Mus musculus [17] = assay: Acute toxicity in Swiss albino mouse assessed as effect on albumin levels at 300 mg/kg, po after 7 days (reference value: 3.53 +/- 0.35 mg/dL); type: organism-based; settings: in vivo, 168 h
Mus musculus [18] = assay: Acute toxicity in Swiss albino mouse assessed as effect on serum protein levels at 300 mg/kg, po after 7 days (reference value: 0.10 +/- 0.004 mg/mL); type: organism-based; settings: in vivo, 168 h
Mus musculus [19] = assay: Acute toxicity in Swiss albino mouse assessed as effect on MDA levels per mg of tissue protein at 300 mg/kg, po after 7 days (reference value: 0.24 +/- 0.05 nmol); type: organism-based; settings: in vivo, 168 h
Mus musculus [20] = assay: Acute toxicity in Swiss albino mouse assessed as effect on body weight at 1000 mg/kg, po after 7 days (reference value: 28.25 +/- 0.54 g); type: organism-based; settings: in vivo, 168 h
Mus musculus [21] = assay: Acute toxicity in Swiss albino mouse assessed as effect on RBC count at 1000 mg/kg, po after 7 days (reference value: 7.61 +/- 0.54 10^6/mm3); type: organism-based; settings: in vivo, 168 h
Mus musculus [22] = assay: Acute toxicity in Swiss albino mouse assessed as effect on WBC count at 1000 mg/kg, po after 7 days (reference value: 7.47 +/- 1.61 10^3/mm3); type: organism-based; settings: in vivo, 168 h
Mus musculus [23] = assay: Acute toxicity in Swiss albino mouse assessed as effect on SGOT levels at 1000 mg/kg, po after 7 days (reference value: 15.11 +/- 1.25 U/L); type: organism-based; settings: in vivo, 168 h
Mus musculus [24] = assay: Acute toxicity in Swiss albino mouse assessed as effect on ALKP levels at 1000 mg/kg, po after 7 days (reference value: 219.20 +/- 5.9 U/L); type: organism-based; settings: in vivo, 168 h
Mus musculus [25] = assay: Acute toxicity in Swiss albino mouse assessed as effect on haemoglobin levels at 1000 mg/kg, po after 7 days (reference value: 12.29 +/- 0.53 g/dL); type: organism-based; settings: in vivo, 168 h
Mus musculus [26] = assay: Acute toxicity in Swiss albino mouse assessed as effect on cholesterol levels at 1000 mg/kg, po after 7 days (reference value: 89.73 +/- 10.76 mg/dL); type: organism-based; settings: in vivo, 168 h
Mus musculus [27] = assay: Acute toxicity in Swiss albino mouse assessed as effect on triglyceride levels at 1000 mg/kg, po after 7 days (reference value: 45.21 +/- 2.95 mg/dL); type: organism-based; settings: in vivo, 168 h
Mus musculus [28] = assay: Acute toxicity in Swiss albino mouse assessed as effect on albumin levels at 1000 mg/kg, po after 7 days (reference value: 3.53 +/- 0.35 mg/dL); type: organism-based; settings: in vivo, 168 h
Mus musculus [29] = assay: Acute toxicity in Swiss albino mouse assessed as effect on MDA levels per mg of tissue protein at 1000 mg/kg, po after 7 days (reference value: 0.24 +/- 0.05 nmol); type: organism-based; settings: in vivo, 168 h
Mus musculus [30] = assay: Acute toxicity in Swiss albino mouse assessed as change in morbidity up to 300 mg/kg, po measured over 7 days; type: organism-based; settings: in vivo, 168 h
Procedure, shortened: (§1)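 Single acute oral dose of 5, 50, 300 or 1000 mg/kg body weight, with an untreated control group; n=6 mice per group. Animals observed for 7 days for morbidity, mortality, behaviour and body weight. At the end, blood and serum were analysed, and organs were examined grossly with absolute and relative weights. Data are mean±SE; P<0.05 was taken as significant versus control and the lower-dose groups.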

Mus musculus [31] = assay: Acute toxicity in Swiss albino mouse assessed as effect on absolute lung weight at 5 to 1000 mg/kg, po after 7 days; type: organism-based; settings: in vivo, 168 h; procedure, shortened: as §1
Mus musculus [32] = assay: Acute toxicity in Swiss albino mouse assessed as effect on absolute spleen weight at 5 to 1000 mg/kg, po after 7 days; type: organism-based; settings: in vivo, 168 h; procedure, shortened: as §1
Mus musculus [33] = assay: Acute toxicity in Swiss albino mouse assessed as effect on relative liver weight at 5 to 300 mg/kg, po after 7 days; type: organism-based; settings: in vivo, 168 h; procedure, shortened: as §1
Mus musculus [34] = assay: Acute toxicity in Swiss albino mouse assessed as effect on relative brain weight at 5 to 1000 mg/kg, po after 7 days; type: organism-based; settings: in vivo, 168 h; procedure, shortened: as §1
Mus musculus [35] = assay: Acute toxicity in Swiss albino mouse assessed as effect on relative spleen weight at 5 to 1000 mg/kg, po after 7 days; type: organism-based; settings: in vivo, 168 h; procedure, shortened: as §1

For `COc1ccc2c(c1)nc(-c1ccccc1OC)n2Cc1ccccc1OC`, the logP [1] was 4.45, the IC50 [2] was 358 µM and the Activity (Mus musculus [3]) was 15.26 U/L. For the same compound, the Activity (Mus musculus [4]) was 11.96 U/L, the Activity (Mus musculus [5]) was 91.48 mg/dL and the Activity (Mus musculus [6]) was 15.6 µmol. For the same compound, the Activity (Mus musculus [7]) was 7.44 10^6/mm3, the Activity (Mus musculus [8]) was 6.33 10^3/mm3 and the Activity (Mus musculus [9]) was 15.98 U/L. It also gave an Activity (Mus musculus [10]) of 11.45 g/dL, an Activity (Mus musculus [11]) of 41.98 mg/dL and an Activity (Mus musculus [12]) of 3.58 mg/dL. For the same compound, the Activity (Mus musculus [13]) was 0.09 mg/mL, the Activity (Mus musculus [14]) was 0.32 nmol and the Activity (Mus musculus [15]) was 25.47 g. For the same compound, the Activity (Mus musculus [16]) was 43.04 mg/dL, the Activity (Mus musculus [17]) was 3.79 mg/dL and the Activity (Mus musculus [18]) was 0.09 mg/mL. The Activity (Mus musculus [19]) was 0.39 nmol, the Activity (Mus musculus [20]) was 22.86 g and the Activity (Mus musculus [21]) was 7.33 10^6/mm3. The Activity (Mus musculus [22]) was 6.67 10^3/mm3, the Activity (Mus musculus [23]) was 11.83 U/L and the Activity (Mus musculus [24]) was 118.06 U/L. The Activity (Mus musculus [25]) was 9.68 g/dL, the Activity (Mus musculus [26]) was 115.43 mg/dL and the Activity (Mus musculus [27]) was 57.01 mg/dL. The Activity (Mus musculus [28]) was 2.89 mg/dL, the Activity (Mus musculus [29]) was 0.71 nmol and the Activity (Mus musculus [30]) was “Non-Toxic”. For the same compound, the Activity (Mus musculus [31]) was “Non-Toxic”, the Activity (Mus musculus [32]) was “Non-Toxic” and the Activity (Mus musculus [33]) was “Non-Toxic”. For the same compound, the Activity (Mus musculus [34]) was “Non-Toxic” and the Activity (Mus musculus [35]) was “Non-Toxic”.
